Shown are actives, neighbours in structure and some others; about 2.6% of the full set was active somewhere.
Granule exo inh: lytic granule exocytosis inhibition. TALL-104 LAMP-1 surface exposure, flow cytometry; cells stimulated with thapsigargin and PMA. inhibition, % at 10 µM. actives 0.66% (n = 360,000). AID 651702;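 active = inhibition above about 55%, limit read from the data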
T cell HTS: modulates CD8 T cell binding to vesicles; 2C CD8+ T cell-vesicle binding, flow cytometry; stronger effect = lower value; response (vesicle binding), % at 7 µM; actives 0.068% (n = 330,000); AID 2052;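 active = response, share of CD8 T cells binding vesicles, and their 90th percentile fluorescence all below set limits, cut at about 80% in these data, passing the limit was not always enough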;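 note: values below 100% mean blocked vesicle binding to the CD8+ T cells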
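incubation = binding step 1.5 h, 37 °C, antibody labelling 20 min, ice | test system = 2C mouse CD8+ T cells | read-out basis = percent CD8+ FL2 mean versus row control | controls = Peptide-free naked vesicles (low) and QL9 vesicles with 0.7% DMSO vehicle (high) | detection = flow cytometry of vesicle-bound cells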
EP2 antag: blocks the human prostaglandin E2 receptor EP2; inhibition, % at 25 µM; AID 1422; actives 0.52% (n = 260,000); C6 glioma cells expressing human EP2, cAMP TR-FRET; cells stimulated with saturating PGE2;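 active = percent inhibition above 40 after rounding to a whole number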;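 note: rat C6 glioma host cells with rolipram phosphodiesterase inhibitor present; the protocol text gives 20 µM as final concentration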
EP2 modulator: EP2 receptor (human) modulation; induction, % at 25 µM; EP2-expressing cells, cAMP HTRF FRET, PGE2 co-stimulation; actives 0.83% (n = 260,000);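 active = compounds whose cAMP rise, as percent of the full-agonist control response, exceeds 60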;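 note: rat C6 glioma line stably carrying human EP2 under a CMV promoter; the protocol text gives 20 µM as final concentration; 100% = response of wells given 1 µM PGE2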
MC4R antag cAMP: antagonists of human melanocortin 4 receptor (MC4R). P32245. AID 540295. MC4R-expressing cells, MTII-stimulated cAMP, LANCE TR-FRET. inhibition, % at 6.5 µM. actives 0.48% (n = 360,000);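 active = inhibition above its plate's cutoff, the mean of tested wells on that plate plus 3 SD, cut at about 29% in these data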;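 note: 0% = Melanotan II alone and 100% = Melanotan II plus saturating MCL0020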
Target sequence (P32245 whole entry, looked up): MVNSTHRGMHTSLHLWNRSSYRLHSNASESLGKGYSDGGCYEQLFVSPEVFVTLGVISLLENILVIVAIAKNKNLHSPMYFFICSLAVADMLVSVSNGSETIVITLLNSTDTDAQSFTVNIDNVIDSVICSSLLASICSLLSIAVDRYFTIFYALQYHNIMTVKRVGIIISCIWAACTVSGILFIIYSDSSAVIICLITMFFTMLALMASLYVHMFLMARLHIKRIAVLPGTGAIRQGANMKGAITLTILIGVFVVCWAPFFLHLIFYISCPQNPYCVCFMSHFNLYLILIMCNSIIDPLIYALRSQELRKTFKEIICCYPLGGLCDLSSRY
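System: U2OS-MC4R stable cell line; Technique: Eu-cAMP/anti-cAMP TR-FRET, emission 671 nm; Repeats: single well per compound; Also added: Melanotan II; Dosing: one concentration, 6.5 µM nominal; Schedule: 30-min compound, 1-h challenge, 1-h detection, room temperature.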
MC4R barr agon: agonists of human melanocortin 4 receptor (MC4R) beta-arrestin; activation, % at 8.9 µM; AID 540308; U2OS MC4R beta-arrestin complementation, luminescence; percent of melanotan II response, DMSO zero; actives 0.98% (n = 360,000);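 active = activation above a per-plate cutoff, the mean activation of sample wells on that plate plus 3 SD, cut at about 8% in these data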
Granule exo CP1: lytic granule exocytosis inhibition; actives 11% (n = 1,500); inhibition, % at 10 µM; shares compounds with Granule exo inh; AID 651954; TALL-104 cells, LAMP-1 externalization, flow cytometry; stimulated with PMA plus thapsigargin; in the data active = inhibition above about 60%;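 note: 0% = stimulated vehicle wells and 100% = unstimulated wells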
The depositor's hits bear a star; i = inactive; · = not tested or not shown.

SMILES	Granule exo inh	T cell HTS	EP2 antag	EP2 modulator	MC4R antag cAMP	MC4R barr agon	Granule exo CP1
CCN(CC)c1nc(C)nc2c1cnn2CCc1ccccc1	71.1*	196.6	12.5	-8.4	8.9	-1.7	-3.4
CNC(=O)CSc1nc(-c2ccccc2)c(-c2ccccc2)o1	-1.4	i	3.3	25.3	10.8	-1.9	·
CCN(CC)S(=O)(=O)c1cccc(C(=O)OCC(=O)N2CC(=O)Nc3ccccc32)c1	1.3	270.8	9.2	-6.4	-0.8	-1.1	·
COc1nccnc1NS(=O)(=O)c1ccc(NCc2ccccc2O)cc1	1.0	210.9	·	·	0.1	-0.2	·
Cc1ccc(S(=O)(=O)Nc2c(O)ccc3ccccc23)cc1	81.9*	33.2*	·	·	0.5	-1.2	-11.5
N/C(=N\OC(=O)Oc1ccccc1)c1ccc(Cl)cc1	-2.0	242.7	32.5	11.7	-3.9	-3.1	·
COC(=O)c1cn(C(=O)c2ccc(OC)cc2)c2ccccc12	70.2*	186.6	·	·	-22.9	-2.2	-12.9
COc1ccc(NC(=O)c2ccc(N(C)S(C)(=O)=O)cc2)cc1OC	-2.9	108.0	7.2	-40.6	-4.5	-2.7	·
O=C(Cc1ccc(F)cc1)OCC(=O)N1CCN(S(=O)(=O)c2ccc(Cl)cc2)CC1	-2.9	279.9	·	·	6.0	-0.1	·
Cc1ccccc1OCC(O)CN(Cc1ccccc1O)C1CCCCC1 (stereo not drawn)	67.8*	104.5	8.8	28.8	13.4	-0.7	-12.6
COc1ccc(Cl)cc1NC(=O)CN(C)C(=O)c1cccc(S(=O)(=O)N2CCN(C)CC2)c1	2.0	696.2	·	·	6.2	-0.4	·
Cc1[nH]c2ccccc2c1C(c1ccccn1)N1CCC(C(N)=O)CC1 (stereo not drawn)	56.8*	295.4	15.1	-4.8	9.5	2.7	17.6
Cc1cccc(NC(=O)CN2C(=O)N/C(=C/c3ccc(C)o3)C2=O)c1	84.8*	520.4	6.2	10.1	0.9	-1.3	-12.4
C/C(=N\NC(=O)COc1ccc(C)cc1C(C)C)c1cc2ccccc2o1	3.2	237.0	7.7	-11.9	7.6	0.1	·
CC(C)Oc1ccc(C(=O)CCN2CCCCC2)cc1	95.0*	164.1	9.1	21.6	13.6	-1.2	5.1
C(=C\c1ccccc1)/CSc1nnc(-c2cnccn2)n1Cc1ccco1	62.7*	171.1	0.5	19.6	0.4	-0.6	-9.1
Cc1ccc(S(=O)(=O)CCC(=O)c2ccc(O)cc2O)cc1	104.0*	796.0	5.0	-8.8	-10.8	0.1	44.5
COc1c2ccoc2c(OC[C@@H](O)C(C)(C)O)c2oc(=O)ccc12	63.3*	897.1	7.5	-5.3	4.0	0.4	-5.1
O=C(Nc1ccc2nc(-c3cccs3)c(-c3cccs3)nc2c1)NC1CC1	98.9*	740.5	14.8	-8.0	13.8	-1.3	102.8*
Cc1csc(NC(=O)Cc2ccccc2Cl)n1	3.2	160.6	·	·	6.2	-1.4	·
O=C(CNS(=O)(=O)c1c(F)cc(F)cc1Br)OCC(=O)N1CCCC1=O	61.2*	559.6	·	·	13.9	-1.6	-3.9
CCCCN(C(=O)c1ccc(N2CCCC2=O)cc1)c1c(N)n(CCC)c(=O)[nH]c1=O	0.4	168.9	·	·	10.1	-3.3	·
CC(C)c1ccc(Oc2cccc(C(=O)/C(C#N)=C/N(C)C)c2)cc1	-0.6	313.0	8.4	15.3	4.2	-1.4	·
O=[N+]([O-])c1ccc(N2CCN(CC3CCCCC3)CC2)cc1	62.8*	172.2	·	·	2.4	1.3	-3.7
CCOc1ccccc1N(C(=O)c1snc(C(N)=O)c1N)C(CC)C(=O)NC1CCCC1 (stereo not drawn)	60.2*	226.5	·	·	5.0	0.3	-5.1
COc1ccc(-c2nc(C#N)c(NCc3ccccc3Cl)o2)cc1	4.2	i	5.6	-31.8	-14.4	7.3	·
COc1ccc(C2CC(=O)Oc3c(C(CCN4CCCC(C)C4)c4ccc(N(C)C)cc4)c(OC)cc(OC)c32)cc1 (stereo not drawn)	72.4*	458.1	8.7	-15.1	1.9	0.7	-2.4
Cc1cc(Br)cn2c(Cc3ccsc3)c(-c3ccco3)nc12	59.5*	·	·	·	·	·	-14.9

Screens (PubChem)
